Measured values published in ChEMBL document CHEMBL1124344, “5-Piperazinylalkyl-2(3H)-oxazolones with neuroleptic activity” (J Med Chem, 1989).

Assays:
Mus musculus [1] = experiment: Inhibition of spontaneous locomotor activity, after 1 hour of peroral administration in mouse; format: functional; details: po
Procedure, shortened: (§1)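 Mice in groups of five were dosed orally with gum arabic suspensions at 10 mL/kg after an overnight fast, with a vehicle control group. Locomotion was counted for 10 min in a photocell activity cage, in at least two groups per dose. ED50, by probit analysis, is the dose giving 50% inhibition against controls.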

Mus musculus [2] = experiment: Inhibition of spontaneous locomotor activity, after 5 hour of peroral administration in mouse; format: functional; details: po; procedure, shortened: as §1
Mus musculus [3] = experiment: Inhibitory activity against tremorine-induced tremors, after 5 hour of peroral administration in mouse at dose 7.5 mg/kg; format: functional; details: route oral
Procedure, shortened: (§2)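 Male mice fasted overnight, dosed orally with arabic gum suspension (10 mL/kg) 1 or 5 h before test, vehicle controls included. Tremorine 20 mg/kg ip given 1 h after compounds; central (tremor) and peripheral (salivation) parasympathetic signs recorded. ED50 = dose protecting 50% of animals, by probit analysis.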

Mus musculus [4] = experiment: Inhibition of spontaneous motor activity after 5 hour of peroral administration in mouse; format: functional; details: po; procedure, shortened: as §1
Mus musculus [5] = experiment: Anticonvulsant activity against electroshock-induced convulsions, after 5 hour of peroral administration in mouse at a dose of 40 mg/kg; format: functional; details: route oral
Procedure, shortened: (§3)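 Compounds were dosed as bases suspended in arabic gum at 10 mL/kg orally, after an overnight fast, with vehicle controls. Protection meant no bilateral forepaw clonic seizures or head twitches (tryptamine), or no tonic hind-limb extension (the other two). ED50 is the dose protecting 50%, by probit analysis.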

Rattus norvegicus [6] = organism: Rattus norvegicus; experiment: Body weight gain, after 2 hour of period of conditioned feeding in rats,; format: functional
Procedure, shortened: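 Female rats (250–280 g) were kept singly on a 22-h food deprivation schedule, with pellets 10–12 a.m. and water always available. After 30–40 days of training they were dosed 1 h before the 2-h feeding and weighed before and after it. Weight gain was expressed as a percentage of the two preceding control days. ED50 is the dose giving 50% reduction.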

Mus musculus [7] = experiment: Effect on skeletal muscle tone, after 5 hour of peroral administration in mouse at a dose of 100 mg/kg; format: functional; details: Muscle tissue, route oral
Procedure, shortened: (§4)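 Male mice were placed for 1 h on a 60° inclined wire screen just after dosing and 4 h later. In a second test, trained mice hung by the forepaws from a horizontal 1.8 mm wire 15 cm up; normal mice touch it with a hind paw within 2 s and stay ≥1 min. ED50 is the dose making 50% fall. Dosing was oral in gum arabic suspension at 10 mL/kg after an overnight fast.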

Mus musculus [8] = experiment: Inhibitory activity against tremorine-induced tremors, after 5 hour of peroral administration in mouse; format: functional; details: po
Mus musculus [9] = experiment: Contractile activity in skeletal muscles, after 1 hour of peroral administration in mouse at dose 30 mg/kg; format: functional; details: Muscle tissue, route oral; procedure, shortened: as §4
Mus musculus [10] = experiment: Inhibitory activity against tremorine-induced tremors, after 1 hour of peroral administration in mouse at dose 20 mg/kg; format: functional; details: route oral; procedure, shortened: as §2
dog (Canis familiaris) = experiment: Antagonistic activity against apomorphine-induced emesis, after 5 hour of peroral administration in dogs; details: Canis lupus familiaris, po
Mus musculus [11] = experiment: Effect on skeletal muscle tone, after 1 hour of peroral administration in mouse at a dose of 200 mg/kg; format: functional; details: Muscle tissue, route oral; procedure, shortened: as §4
Mus musculus [12] = experiment: Effect on skeletal muscle tone, after 5 hour of peroral administration in mouse at a dose of 200 mg/kg; format: functional; details: Muscle tissue, route oral; procedure, shortened: as §4
Mus musculus [13] = experiment: Anticonvulsant activity against pentylenetetrazole-induced convulsions, after 1 hour of peroral administration in mouse at a dose of 100 mg/kg; format: functional; details: route oral; procedure, shortened: as §3
Mus musculus [14] = experiment: Anticonvulsant activity against tryptamine-induced convulsions, after 1 hour of peroral administration in mouse at a dose of 40 mg/kg; format: functional; details: route oral; procedure, shortened: as §3
Rattus norvegicus [15] = experiment: Inhibitory activity against norepinephrine-induced lethality, after 1 hour of peroral administration in rat at a dose of 40 mg/kg; format: functional; details: route oral
Procedure, shortened: (§5)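 Rats (80–90 g) dosed orally (arabic gum, 10 mL/kg) 1 or 5 h before norepinephrine 0.5 mg/kg iv, which kills unprotected rats within 30 min. ED50 is the dose protecting 50% of rats from lethality, by probit analysis.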

Rattus norvegicus [16] = experiment: Inhibitory activity against norepinephrine-induced lethality, after 5 hour of peroral administration in rat at a dose of 40 mg/kg; format: functional; details: route oral; procedure, shortened: as §5
Rattus norvegicus [17] = experiment: Antagonistic activity against apomorphine-induced stereotypy, after 1 hour of peroral administration in rats at a dose of 100 mg/kg; format: functional; details: route oral
Procedure, shortened: (§6)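 Male rats fasted overnight and given oral doses in arabic gum suspension (10 mL/kg) 1 h, or 1 and 5 h, before challenge. Apomorphine 3 mg/kg iv, with stereotypy observed 20 min later. ED50 is the dose inhibiting stereotypy in 50% of rats, per Janssen's method. Parenthetical entries give the maximal dose and percent activity.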

Rattus norvegicus [18] = experiment: Antagonistic activity against apomorphine-induced stereotypy in rats, by administering perorally at a dose of 100 mg/kg; format: functional; details: route oral; procedure, shortened: as §6
Rattus norvegicus [19] = experiment: Activity to evoke catalepsy in rats, by administering perorally at a dose of 200 mg/kg; format: functional; details: route oral
Procedure, shortened: (§7)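 Rats fasted overnight and given oral doses in arabic gum suspension (10 mL/kg), 1 h before screening or 1 and 5 h before profile testing. Forelegs placed on a horizontal bar 7 cm high, three times at 5-min intervals. Immobility of at least 15 s counts as catalepsy. ED50 is the dose giving catalepsy in 50% of rats, by probit analysis. Parenthetical entries give the maximal dose and percent activity.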

Rattus norvegicus [20] = experiment: Activity to evoke catalepsy, after 1 hour of peroral administration in rats at a dose of 200 mg/kg; format: functional; details: route oral; procedure, shortened: as §7
Rattus norvegicus [21] = experiment: Inhibition against conditioned avoidance response, after 1 hour of peroral administration in rats at a dose of 40 mg/kg; format: functional; details: route oral
Procedure, shortened: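 Male rats were trained in a shuttle box to avoid grid-floor shock by crossing compartments during a warning period. Dosing was oral as a gum arabic suspension at 10 mL/kg after an overnight fast. Percent inhibition was computed against a pretraining test. ED50 is the dose giving 50% inhibition.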

Mus musculus [22] = experiment: Activity of inclined screen in mouse, after 1 hour of peroral administration in mouse at a dose of 100 mg/kg; format: functional; details: route oral
Procedure, shortened: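 Male mice dosed orally (arabic gum suspension, 10 mL/kg, fasted overnight) 1 or 5 h before testing. Placed for 1 h on a wire screen bent at 60° to the horizontal. Ataxic or miorelaxed mice slide off. ED50 is the dose at which 50% of mice fall, by probit analysis. Ten animals per dose, with vehicle controls.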

Mus musculus [23] = experiment: Anticonvulsant activity against pentylenetetrazole-induced convulsions, after 1 hour of peroral administration in mouse at dose of 100 mg/kg; format: functional; details: route oral; procedure, shortened: as §3
Mus musculus [24] = experiment: Anticonvulsant activity against pentylenetetrazole-induced convulsions, after 5 hour of peroral administration in mouse at dose of 100 mg/kg; format: functional; details: route oral; procedure, shortened: as §3
Mus musculus [25] = experiment: Anticonvulsant activity against electroshock-induced convulsions, after 5 hour of peroral administration in mouse at dose of 100 mg/kg; format: functional; details: route oral; procedure, shortened: as §3
Mus musculus [26] = experiment: Inhibitory activity against tremorine-induced salivation, after 1 hour of peroral administration in mouse at dose of 60 mg/kg; format: functional; details: route oral; procedure, shortened: as §2
Mus musculus [27] = experiment: Inhibitory activity against tremorine-induced tremors, after 1 hour of peroral administration in mouse at dose of 60 mg/kg; format: functional; details: route oral; procedure, shortened: as §2

`CN(C)CCCN1c2ccccc2Sc2ccc(Cl)cc21` [CHLORPROMAZINE] was tested, and the ED50 (Mus musculus [1]) was 2.9 mg/kg, the ED50 (Mus musculus [2]) was 4.8 mg/kg and the inhibition in vivo at 7.5 mg/kg (Mus musculus [3]) was 15%.
Compound `COc1ccccc1N1CCN(CCCC(=O)c2ccc(F)cc2)CC1` [FLUANISONE] has an ED50 (Mus musculus [4]) of 15.7 mg/kg, an inhibition in vivo at 40 mg/kg (Mus musculus [5]) of 0% and an ED50 (Rattus norvegicus [6]) of 6 mg/kg. The inhibition in vivo at 100 mg/kg (Mus musculus [7]) was 0%.
For `O=C(CCCN1CCC(O)(c2ccc(Cl)cc2)CC1)c1ccc(F)cc1` [HALOPERIDOL], the ED50 (Mus musculus [8]) was 20 mg/kg, the inhibition in vivo at 30 mg/kg (Mus musculus [9]) was 0% and the inhibition in vivo at 20 mg/kg (Mus musculus [10]) was 0%. For the same compound, the ED50 (dog (Canis familiaris)) was 0.04 mg/kg.
Compound `O=c1[nH]c(-c2ccc(F)cc2)c(CCN2CCN(c3cc(Cl)cc(Cl)c3)CC2)o1` [LODIPERONE] has an inhibition in vivo at 200 mg/kg (Mus musculus [11]) of 10%, an inhibition in vivo at 200 mg/kg (Mus musculus [12]) of 0% and an inhibition in vivo at 100 mg/kg (Mus musculus [13]) of 0%. It also gave an inhibition in vivo at 40 mg/kg (Mus musculus [14]) of 0%, an inhibition in vivo at 40 mg/kg (Rattus norvegicus [15]) of 10% and an inhibition in vivo at 40 mg/kg (Rattus norvegicus [16]) of 10%. It also gave an inhibition in vivo at 100 mg/kg (Rattus norvegicus [17]) of 0%, an inhibition in vivo at 100 mg/kg (Rattus norvegicus [18]) of 0% and an inhibition in vivo at 200 mg/kg (Rattus norvegicus [19]) of 0%. It also gave an inhibition in vivo at 200 mg/kg (Rattus norvegicus [20]) of 0%, an inhibition in vivo at 40 mg/kg (Rattus norvegicus [21]) of 44% and an inhibition in vivo at 100 mg/kg (Mus musculus [22]) of 0%.
In the case of `COc1ccccc1N1CCN(CCc2oc(=O)[nH]c2-c2ccc(F)cc2)CC1` [ZOLOPERONE], the inhibition in vivo at 100 mg/kg (Mus musculus [23]) is reported as 0%, the inhibition in vivo at 100 mg/kg (Mus musculus [24]) is reported as 0% and the inhibition in vivo at 100 mg/kg (Mus musculus [25]) is reported as 0%. It also gave an inhibition in vivo at 60 mg/kg (Mus musculus [26]) of 0% and an inhibition in vivo at 60 mg/kg (Mus musculus [27]) of 10%.
